For 2 compounds, Activity, Ki and Ratio Ki results are on record in ChEMBL document CHEMBL2169854, “New insight into the central benzodiazepine receptor-ligand interactions: design, synthesis, biological evaluation, and molecular modeling of 3-substituted 6-phenyl-4H-imidazo[1,5-a][1,4]benzodiazepines and related compounds” (J Med Chem, 2011).

The target of experiment [1] is T1, GABA A receptor alpha-1/beta-1/gamma-2 (Homo sapiens) (UniProt P14867+P18507+P18505). In words: Antagonist at human recombinant GABA-A alpha1beta1gamma2L receptor expressed in Xenopus laevis oocytes assessed as blockade of diazepam-induced potentiation of GABA-induced chloride current at 10 uM incubated 60 seconds before addition of GABA measured after 30 seconds at holding potential -70 mV by two-microelectrode voltage clamp technique. The class given is functional, cell-based. The note with it: Oocyte.

The nature of experiment [2]: Displacement of [3H]flumazenil from central benzodiazepine receptor in human cortical membrane after 90 mins by beta liquid scintillation counting. Type of experiment: cell membranes. On the technique in general: Displacement assays read how much labelled ligand stays bound in the presence of the test substance.
The target in experiment [3] is T2, GABA A receptor alpha-2/beta-2/gamma-2 (Homo sapiens, UniProt P18507+P47869+P47870).
T2 sequence (P47870 whole entry): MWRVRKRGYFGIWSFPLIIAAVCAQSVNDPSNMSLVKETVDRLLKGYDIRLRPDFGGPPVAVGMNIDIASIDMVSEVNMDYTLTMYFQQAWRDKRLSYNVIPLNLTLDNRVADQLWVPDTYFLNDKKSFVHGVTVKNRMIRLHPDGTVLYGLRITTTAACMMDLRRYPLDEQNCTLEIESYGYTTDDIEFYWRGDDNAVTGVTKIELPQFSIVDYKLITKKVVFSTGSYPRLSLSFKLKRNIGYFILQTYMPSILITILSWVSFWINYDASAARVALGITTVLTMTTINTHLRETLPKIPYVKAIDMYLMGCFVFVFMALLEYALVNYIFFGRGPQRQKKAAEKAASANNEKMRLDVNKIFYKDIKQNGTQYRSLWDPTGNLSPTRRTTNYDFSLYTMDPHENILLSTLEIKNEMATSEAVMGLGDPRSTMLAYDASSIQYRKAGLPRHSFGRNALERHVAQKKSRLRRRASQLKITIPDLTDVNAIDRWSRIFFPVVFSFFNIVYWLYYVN
T2 sequence (P18507 whole entry): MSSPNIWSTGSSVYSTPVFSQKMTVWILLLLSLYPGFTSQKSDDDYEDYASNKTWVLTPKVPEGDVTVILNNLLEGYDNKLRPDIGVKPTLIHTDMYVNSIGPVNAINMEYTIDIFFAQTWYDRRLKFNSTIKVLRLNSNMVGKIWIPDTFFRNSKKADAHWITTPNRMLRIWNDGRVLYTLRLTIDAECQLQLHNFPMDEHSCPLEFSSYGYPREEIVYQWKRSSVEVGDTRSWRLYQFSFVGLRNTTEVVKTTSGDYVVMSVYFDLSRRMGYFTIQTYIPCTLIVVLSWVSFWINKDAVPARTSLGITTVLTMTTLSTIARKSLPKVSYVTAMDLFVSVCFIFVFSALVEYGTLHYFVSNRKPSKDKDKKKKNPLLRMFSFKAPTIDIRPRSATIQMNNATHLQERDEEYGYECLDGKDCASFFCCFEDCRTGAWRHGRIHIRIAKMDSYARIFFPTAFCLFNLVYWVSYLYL
T2 sequence (P47869 whole entry): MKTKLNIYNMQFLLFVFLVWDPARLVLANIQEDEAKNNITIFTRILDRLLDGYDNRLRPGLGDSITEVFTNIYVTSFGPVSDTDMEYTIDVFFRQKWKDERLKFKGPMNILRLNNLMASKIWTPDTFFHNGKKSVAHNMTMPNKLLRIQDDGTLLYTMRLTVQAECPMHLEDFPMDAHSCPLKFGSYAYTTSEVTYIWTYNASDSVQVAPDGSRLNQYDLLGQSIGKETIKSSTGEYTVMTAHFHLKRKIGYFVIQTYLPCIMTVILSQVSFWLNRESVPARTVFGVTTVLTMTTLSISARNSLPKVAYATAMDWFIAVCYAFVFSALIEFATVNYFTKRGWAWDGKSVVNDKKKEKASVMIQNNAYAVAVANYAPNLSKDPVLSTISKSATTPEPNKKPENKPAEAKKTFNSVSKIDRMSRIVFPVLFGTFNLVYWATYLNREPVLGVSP
In words: Displacement of [3H]flumazenil from human recombinant GABA-A alpha2beta2gamma2L receptor expressed in HEK293 cells. The class given is cell-based. The procedure, abridged:
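Membranes came from stably transfected HEK293 lines expressing α2β2γ2 or α5β3γ2, grown in MEM/EBSS with 10% FCS at 37 C, and were resuspended in 10 mM potassium phosphate pH 7.4 with 100 mM KCl. […] At least six concentrations were tested, DMSO ≤1%. Ki was obtained by Cheng–Prusoff from n = 3 experiments run in triplicate.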

Experiment [4] deals with Oocyte. In words: Antagonist at human recombinant GABA-A alpha5beta2gamma2L receptor expressed in Xenopus laevis oocytes assessed as blockade of diazepam-induced potentiation of GABA-induced chloride current at 10 uM incubated 60 seconds before addition of GABA measured after 30 seconds at holding potential -70 mV by two-microelectrode voltage clamp technique. Type of experiment: functional, cell-based. The procedure, abridged: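 Oocytes expressing human α1β2γ2L, α2β1γ2L or α5β2γ2L receptors were clamped at −70 mV. Compound at 10 μM was tested against the enhancement of the GABA EC10 response by 1.0 μM diazepam, with 60 s preapplication and 30 s coapplication. The response was expressed as percent potentiation, from 2–3 oocytes.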

Experiment [5] addresses GABA-A receptor; alpha-1/beta-2/gamma-2 (Homo sapiens) (UniProt P14867+P47870+P18507). Kind of experiment: Modulation of human recombinant GABA-A alpha1beta2gamma2L receptor expressed in Xenopus laevis oocytes assessed as effect on GABA-induced chloride current at 1 uM incubated 60 seconds before addition of GABA measured after 30 seconds at holding potential -70 mV by two-microelectrode voltage clamp technique relative to control. The class given is cell-based. The note with it: Oocyte.

The species entered for experiment [6] is Homo sapiens. In words: Ratio of Ki for central benzodiazepine receptor in human cortical membrane to Ki for central benzodiazepine receptor in human cortical membrane in presence of 50 uM GABA. Type of experiment: cell membranes.
Experiment [7] deals with T1, GABA A receptor alpha-1/beta-1/gamma-2 (Homo sapiens). Kind of experiment: Modulation of human recombinant GABA-A alpha1beta1gamma2L receptor expressed in Xenopus laevis oocytes assessed as effect on GABA-induced chloride current at 1 uM incubated 60 seconds before addition of GABA measured after 30 seconds at holding potential -70 mV by two-microelectrode voltage clamp technique relative to control. The class given is cell-based. The following applies: Oocyte.

In experiment [8] the test system is Oocyte. Kind of experiment: Modulation of human recombinant GABA-A alpha5beta2gamma2L receptor expressed in Xenopus laevis oocytes assessed as effect on GABA-induced chloride current at 10 uM incubated 60 seconds before addition of GABA measured after 30 seconds at holding potential -70 mV by two-microelectrode voltage clamp technique relative to control. Type of experiment: cell-based.

The source made the active and inactive calls. No cut-off for these calls is given here.

The Ki is a dissociation constant, usually derived from enzyme kinetics or from competition with a known ligand. On to `CCOC(=O)c1ncn2c1CN=C(c1ccc(C)cc1)c1ccccc1-2`, for which the result in experiment [1] and in experiment [4] was Active. In addition, the Ki in experiment [2] came out at 18.5 nM; in experiment [3], 105 nM. Also, the figures for the Activity in experiment [5], in experiment [7] and in experiment [8] were 8%, 0% and -22%, respectively. The Ratio Ki in experiment [6] amounted to 1.1.

As to `CCOC(=O)c1ncn2c1CN=C(c1ccc(F)cc1)c1cc(F)ccc1-2`, the result in experiment [1] and in experiment [4] was Active. The Ki in experiment [2] was determined as 22.3 nM; in experiment [3], 60 nM. For the same compound, the values for the Activity in experiment [5], in experiment [7] and in experiment [8] were -13%, -7.5% and -16%, respectively. Further, in experiment [6], the Ratio Ki is 1.05.
